In ChEMBL document CHEMBL3120107, “Cytotoxic cardiac glycosides and coumarins from Antiaris toxicaria” (2014):
In brackets after ≈: the same amount, converted by molar mass.

Key:
[1] = Cytotoxicity against human […] cells assessed as growth inhibition after 72 hrs by SRB assay; type: functional; conditions: for EC50: Homo sapiens, HCT9, 72 h, read-out: ED50 (the source's name)
Procedure, shortened: (§1)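 Sulforhodamine B assay run by NCI-validated procedure. Cells grown at 37 °C under humidified 5% CO2 in RPMI-1640 with 25 mM HEPES, […] (w/v) sodium bicarbonate, 10% (v/v) FBS and 100 μg/mL kanamycin. Compounds came from DMSO stocks, with final DMSO ≤ 1% (v/v). Continuous exposure for 72 h. ED50 (μg/mL, 50% cell-number reduction) interpolated from dose-response data. Triplicate tests. Doxorubicin served as positive control.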

[2] = system: A549; test: Cytotoxicity against human A549 cells assessed as growth inhibition after 72 hrs by SRB assay; type: functional; conditions: for EC50: Homo sapiens, A549, 72 h, read-out: ED50 (the source's name); procedure, shortened: as §1
[3] = Cytotoxicity against human KBVIN cells assessed as growth inhibition after 72 hrs by SRB assay; type: functional; conditions: for EC50: Homo sapiens, KBVIN, 72 h, read-out: ED50 (the source's name); procedure, shortened: as §1
[4] = Cytotoxicity against human U87MG cells assessed as growth inhibition after 72 hrs by SRB assay; type: functional, U-87MG ATCC; conditions: for EC50: Homo sapiens, U-87 MG, 72 h, read-out: ED50 (the source's name); procedure, shortened: as §1
[5] = system: CAKI-1; test: Cytotoxicity against human CAKI-1 cells assessed as growth inhibition after 72 hrs by SRB assay; type: functional; conditions: for EC50: Homo sapiens, CAKI-1, 72 h, read-out: ED50 (the source's name); procedure, shortened: as §1
[6] = system: PC-3; test: Cytotoxicity against human PC3 cells assessed as growth inhibition after 72 hrs by SRB assay; type: functional; conditions: for EC50: Homo sapiens, PC-3, 72 h, read-out: ED50 (the source's name); procedure, shortened: as §1
[7] = system: MCF7; test: Cytotoxicity against human MCF7 cells assessed as growth inhibition after 72 hrs by SRB assay; type: functional; conditions: for EC50: Homo sapiens, MCF7, 72 h, read-out: ED50 (the source's name); procedure, shortened: as §1
[8] = system: 1A9; test: Cytotoxicity against human 1A9 cells assessed as growth inhibition after 72 hrs by SRB assay; type: functional; conditions: for EC50: Homo sapiens, 1A9, 72 h, read-out: ED50 (the source's name); procedure, shortened: as §1
[9] = system: KB; test: Cytotoxicity against human KB cells assessed as growth inhibition after 72 hrs by SRB assay; type: functional; conditions: for EC50: Homo sapiens, KB, 72 h, read-out: ED50 (the source's name); procedure, shortened: as §1
[10] = system: SK-MEL-2; test: Cytotoxicity against human SK-MEL-2 cells assessed as growth inhibition after 72 hrs by SRB assay; type: functional; conditions: for EC50: Homo sapiens, SK-MEL-2, 72 h, read-out: ED50 (the source's name); procedure, shortened: as §1

| SMILES | EC50 [1] [µg/mL] | EC50 [2] [µg/mL] | EC50 [3] [µg/mL] | EC50 [4] [µg/mL] | EC50 [5] [µg/mL] | EC50 [6] [µg/mL] | EC50 [7] [µg/mL] | EC50 [8] [µg/mL] | EC50 [9] [µg/mL] | EC50 [10] [µg/mL] | ED50 [1] [µg/mL] | ED50 [2] [µg/mL] | ED50 [3] [µg/mL] | ED50 [4] [µg/mL] | ED50 [5] [µg/mL] | ED50 [6] [µg/mL] | ED50 [7] [µg/mL] | ED50 [8] [µg/mL] | ED50 [9] [µg/mL] | ED50 [10] [µg/mL] |
| --- | --- | --- | --- | --- | --- | --- | --- | --- | --- | --- | --- | --- | --- | --- | --- | --- | --- | --- | --- | --- |
| C[C@H]1O[C@H](O[C@H]2CC[C@]3(C=O)[C@H]4C[C@@H](O)[C@]5(C)[C@@H](C6=CC(=O)OC6)CC[C@]5(O)[C@@H]4CC[C@]3(O)C2)[C@H](O)[C@H](O)[C@H]1O | 0.15 (≈ 0.265 µM) | 0.059 (≈ 0.104 µM) | 0.15 (≈ 0.265 µM) | 0.017 (≈ 0.03 µM) | 0.072 (≈ 0.127 µM) | 0.0044 (≈ 0.00777 µM) | 0.1 (≈ 0.176 µM) | 0.058 (≈ 0.102 µM) | 0.14 (≈ 0.247 µM) | 0.13 (≈ 0.229 µM) |  |  |  |  |  |  |  |  |  |  |
| C[C@@H]1O[C@H](O[C@H]2CC[C@]3(C=O)[C@H]4C[C@@H](O)[C@]5(C)[C@@H](C6=CC(=O)OC6)CC[C@]5(O)[C@@H]4CC[C@]3(O)C2)[C@H](O)[C@H](O)[C@H]1O | 0.066 (≈ 0.116 µM) | 0.013 (≈ 0.0229 µM) | 0.061 (≈ 0.108 µM) | 0.071 (≈ 0.125 µM) | 0.015 (≈ 0.0265 µM) | 0.05 (≈ 0.0882 µM) | 0.018 (≈ 0.0318 µM) | 0.014 (≈ 0.0247 µM) | 0.067 (≈ 0.118 µM) | 0.065 (≈ 0.115 µM) |  |  |  |  |  |  |  |  |  |  |
| CC1(C)Oc2ccc3ccc(=O)oc3c2[C@@H](O[C@@H]2O[C@H](CO)[C@@H](O)[C@H](O)[C@H]2O)[C@@H]1O |  | 1.2 (≈ 2.83 µM) | 4.1 (≈ 9.66 µM) | 7.4 (≈ 17.4 µM) |  |  | 3.1 (≈ 7.3 µM) |  | 5.8 (≈ 13.7 µM) |  |  |  |  |  |  |  |  |  |  |  |
| C[C@H]1O[C@@H](O[C@H]2CC[C@]3(C=O)[C@H]4CC[C@]5(C)[C@@H](C6=CC(=O)OC6)CC[C@]5(O)[C@@H]4CC[C@]3(O)C2)[C@H](O)[C@H](O)[C@H]1O[C@@H]1O[C@H](CO)[C@@H](O)[C@H](O)[C@H]1O | 0.94 (≈ 1.32 µM) | 0.12 (≈ 0.168 µM) | 1.7 (≈ 2.39 µM) | 1.9 (≈ 2.67 µM) | 0.51 (≈ 0.716 µM) | 0.6 (≈ 0.842 µM) | 0.58 (≈ 0.814 µM) | 0.53 (≈ 0.744 µM) | 1.5 (≈ 2.1 µM) | 0.16 (≈ 0.224 µM) |  |  |  |  |  |  |  |  |  |  |
| C[C@]12CC[C@H]3[C@@H](CC[C@@H]4C[C@@H](O)CC[C@@]43CO)[C@@]1(O)CC[C@@H]2C1=CC(=O)OC1 | 0.46 (≈ 1.18 µM) | 0.05 (≈ 0.128 µM) | 0.5 (≈ 1.28 µM) | 0.5 (≈ 1.28 µM) | 0.11 (≈ 0.282 µM) | 0.15 (≈ 0.384 µM) | 0.21 (≈ 0.538 µM) | 12 (≈ 30.7 µM) | 0.45 (≈ 1.15 µM) | 0.7 (≈ 1.79 µM) |  |  |  |  |  |  |  |  |  |  |
| CO[C@H]1[C@@H](O[C@H]2CC[C@]3(C=O)[C@H]4CC[C@]5(C)[C@@H](C6=CC(=O)OC6)CC[C@]5(O)[C@@H]4CC[C@]3(O)C2)O[C@H](C)[C@@H](O)[C@H]1O (stereo in doubt; 21) [STROPHATHOJAVOSIDE] |  |  |  |  |  |  |  |  |  |  | 0.067 (≈ 0.119 µM) | 0.016 (≈ 0.0283 µM) | 0.051 (≈ 0.0903 µM) | 0.078 (≈ 0.138 µM) | 0.014 (≈ 0.0248 µM) | 0.052 (≈ 0.0921 µM) | 0.042 (≈ 0.0744 µM) | 0.013 (≈ 0.023 µM) | 0.066 (≈ 0.117 µM) | 0.064 (≈ 0.113 µM) |
| CO[C@H]1[C@@H](O[C@H]2CC[C@]3(C=O)[C@H]4CC[C@]5(C)[C@@H](C6=CC(=O)OC6)CC[C@]5(O)[C@@H]4CC[C@]3(O)C2)O[C@H](C)[C@@H](O)[C@H]1O (stereo in doubt; 23) [STROPHATHOJAVOSIDE] | 0.085 (≈ 0.151 µM) | 0.015 (≈ 0.0266 µM) | 0.05 (≈ 0.0885 µM) | 0.043 (≈ 0.0762 µM) | 0.014 (≈ 0.0248 µM) | 0.063 (≈ 0.112 µM) | 0.024 (≈ 0.0425 µM) | 0.013 (≈ 0.023 µM) | 0.081 (≈ 0.143 µM) | 0.063 (≈ 0.112 µM) |  |  |  |  |  |  |  |  |  |  |
| C[C@H]1O[C@H](O[C@H]2CC[C@]3(C=O)[C@H]4C[C@@H](O)[C@]5(C)[C@@H](C6=CC(=O)OC6)CC[C@]5(O)[C@@H]4CC[C@]3(O)C2)[C@H](O)[C@H](O)[C@@H]1O [ANTIALLOSIDE] | 0.11 (≈ 0.194 µM) | 0.046 (≈ 0.0812 µM) | 0.075 (≈ 0.132 µM) | 0.15 (≈ 0.265 µM) | 0.068 (≈ 0.12 µM) | 0.085 (≈ 0.15 µM) | 0.12 (≈ 0.212 µM) | 0.062 (≈ 0.109 µM) | 0.065 (≈ 0.115 µM) | 0.12 (≈ 0.212 µM) |  |  |  |  |  |  |  |  |  |  |
| C[C@]12[C@H](O)C[C@H]3[C@@H](CC[C@]4(O)CCCC[C@]34C=O)[C@@]1(O)CC[C@@H]2C1=CC(=O)OC1 [ANTIARIGENIN] | 4.5 (≈ 11.1 µM) | 0.59 (≈ 1.46 µM) | 5.1 (≈ 12.6 µM) | 4.6 (≈ 11.4 µM) | 1.3 (≈ 3.21 µM) | 1.2 (≈ 2.97 µM) | 1.3 (≈ 3.21 µM) | 0.12 (≈ 0.297 µM) | 5.3 (≈ 13.1 µM) | 0.41 (≈ 1.01 µM) |  |  |  |  |  |  |  |  |  |  |
